Screening data as filed in PubChem BioAssay.
Most compounds without a hit are left out; they make up all but 12% or so of the library.
ROMK primary – human ROMK K+ channel modulation, primary screen; AID 1918; P48048; actives 2% (n = 130,000); B-score at 10 µM; Tet-inducible ROMK, thallium flux fluorescence; actives lie on both sides;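 active = signal ratio slope over the read window, or its plate-corrected B-score, at least 3 SD from the plate mean, either direction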;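 also: B-score of the F/F0 ratio slope over 7 to 12 s after thallium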
Target sequence (P48048 whole entry, looked up): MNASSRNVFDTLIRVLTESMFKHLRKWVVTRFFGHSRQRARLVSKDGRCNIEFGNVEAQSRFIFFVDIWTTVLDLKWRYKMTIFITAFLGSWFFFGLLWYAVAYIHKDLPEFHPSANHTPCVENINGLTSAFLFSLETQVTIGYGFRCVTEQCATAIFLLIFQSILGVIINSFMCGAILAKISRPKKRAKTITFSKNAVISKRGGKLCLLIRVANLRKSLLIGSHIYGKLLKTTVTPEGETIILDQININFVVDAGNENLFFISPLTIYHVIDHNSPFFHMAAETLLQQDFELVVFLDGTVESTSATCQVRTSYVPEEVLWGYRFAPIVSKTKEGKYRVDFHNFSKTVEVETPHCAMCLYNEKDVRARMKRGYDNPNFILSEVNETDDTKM
Lmaj promast – inhibitors of Leishmania major promastigote growth; inhibition, % at 10 µM; actives 9% (n = 200,000); Leishmania major promastigotes, resazurin fluorescence viability; in the data active = inhibition above about 50%;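 also: promastigotes grown with compound for 44 hours at 28 °C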
Diaphorase act – diaphorase activation or chemical reduction counter-screen; AID 1229; actives 0.005% (n = 190,000); Diaphorase/resazurin coupled assay, resorufin fluorescence, 16 min; stronger effect = higher value; 1 = vehicle wells, 0 = NADH-free wells; activation factor at 20 µM;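 active = diaphorase activity raised at least twofold by the compound at 20 µM; inactive = activation factor below 2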
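Assay system: bacterial diaphorase enzyme (C. kluyveri) / Input: enzyme 0.07 U/mL final / Medium: 50 mM HEPES pH 7.4 with 4.542 mM MgCl2, 0.005% Tween 20 / Doses: single compound dose of 20 µM, 1% DMSO final / Incubation: 16 min enzyme reaction, ambient temperature / Signal: fluorescence, excitation 544 nm and emission 590 nm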
KCC2 mod – modulates chloride dependent transport by human KCC2; B-score of Tl+ flux slope (higher = more flux/activation; lower = inhibition) at 10 µM; Q9H2X9; actives 2.2% (n = 190,000); KCC2 cells, thallium flux FluoZin-2 fluorescence;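 active = thallium flux slope and its plate-corrected score both differing from the plate sample mean at a set confidence after two filtering rounds, in either direction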;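 also: slope of fluorescence scaled to starting intensity during 10 to 20 s after thallium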
WT yeast gro inh – growth inhibition of WT yeast, mitochondrial fusion screen | inhibition, % at 10 µM | AID 1362 | mitochondrial fusion phenotypic screen, WT strain | actives 2.1% (n = 190,000); in the data active = inhibition above about 58%; tested in S. cerevisiae
Diaphorase inh – diaphorase inhibition or chemical oxidation counter-screen; actives 0.69% (n = 190,000); diaphorase resazurin-to-resorufin fluorescence, NADH, 16 min; bacterial (C. kluyveri) enzyme, not human; AID 1217; inhibition, % at 20 µM;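 active = primary screen inhibition at 20 µM above a set limit, cut at about 50% in these data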
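Assay system: diaphorase enzyme from Clostridium kluyveri. Quantity: enzyme working solution with 0.14 U/mL diaphorase. Schedule: reaction incubation of 16 min at room temperature. Technique: resorufin fluorescence, excitation 544 nm, emission 590 nm. Controls: No-NADH positive control and DMSO neutral control.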
KCC2 sec1 – KCC2 (human) modulation, secondary assay; HEK293-KCC2, thallium flux, FluoZin2 fluorescence; stronger effect = higher value; normalised thallium flux (F/F0 slope) at 10 µM; shares compounds with KCC2 mod; AID 1713; actives 15% (n = 3,700);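 active = thallium flux slope above the same plate's solvent-only control mean plus 3 SD; inconclusive = the two replicate wells disagree; inactive = no significant difference from solvent-only control wells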
KCC2 bumet counter – bumetanide-insensitive thallium flux in KCC2 cells with ouabain, counter-screen; shares compounds with KCC2 mod; HEK293-KCC2 + bumetanide/ouabain, thallium flux FluoZin2; stronger effect = higher value; normalized thallium flux at 10 µM; actives 49% (n = 3,700);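 active = thallium entry rate above the same plate's blocked-transporter control wells by more than 3 SD; inconclusive = the two repeat wells disagree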;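 also: raw slope of fluorescence over initial fluorescence between 10 and 20 s after thallium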
KCC2 secondary2 – confirmation of human KCC2 transport modulators; shares compounds with KCC2 mod; HEK293-KCC2, thallium flux FluoZin2 fluorescence; actives lie on both sides; F/F0 rise rate, 10–20 s post-thallium; normalized thallium flux at 10 µM; actives 23% (n = 3,700);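 active = thallium flux slope more than 3 SD above or below the plate's solvent-only control mean, mostly below; inconclusive = the two repeat wells disagreed; inactive = no significant shift from solvent-only controls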
HEK counter1 – counter-screen for KCC2 modulators: effect in parental HEK293 cells | shares compounds with KCC2 mod | thallium flux FluoZin2, ouabain; baseline-ratio fluorescence slope, 10–20 s after thallium | thallium flux rate (normalised fluorescence) at 10 µM | actives 46% (n = 3,700) | AID 1716;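 active = thallium flux rate significantly above the same plate's solvent-only control wells, beyond their mean plus 3 SD; inconclusive = the two replicate wells gave conflicting results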
KCC2 retest ouab – confirmation of human KCC2 modulators with ouabain. shares compounds with KCC2 mod. HEK293-KCC2, thallium flux FluoZin2 fluorescence; bidirectional: low = inhibitor, high = activator. raw Tl+ flux slope (below DMSO = inhibition, above = activation) at 10 µM. actives 48% (n = 3,700). AID 1717;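 active = thallium flux slope beyond 3 SD from same-plate DMSO control mean in most replicates, usually higher, sometimes lower; inconclusive = repeat tests gave conflicting results; inactive = no significant difference from controls in most replicates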;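 also: slope of initial-normalized fluorescence between seconds 10 and 20 after thallium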
HEK counter2 – counter-screen for KCC2 modulators: effect in parental HEK293 cells. thallium flux FluoZin-2 fluorescence slope. actives 33% (n = 3,700). shares compounds with KCC2 mod. thallium flux slope at 10 µM;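 active = thallium flux slope above the same plate's solvent-control mean plus 3 SD in both duplicate wells; inconclusive = duplicate wells that disagreed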;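 also: run without ouabain in cells lacking the KCC2 cotransporter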
A number is an active result; n = inactive; u = inconclusive; x = no result shown.

SMILES | ROMK primary | Lmaj promast | Diaphorase act | KCC2 mod | WT yeast gro inh | Diaphorase inh | KCC2 sec1 | KCC2 bumet counter | KCC2 secondary2 | HEK counter1 | KCC2 retest ouab | HEK counter2
O=C(NC1CCS(=O)(=O)C1)/C(=C\c1ccc(F)cc1)NC(=O)c1ccccc1 (stereo not given) | n | n | n | n | n | n | x | x | x | x | x | x
CCC(C(=O)NC1CCCCC1)N(Cc1cccs1)C(=O)c1snc(C(N)=O)c1N (stereo not given) | x | n | n | n | n | n | x | x | x | x | x | x
Cc1cc(C)c(NC(=O)CN(c2ccccc2)S(=O)(=O)N(C)C)c(C)c1 | n | n | n | 5.2 | n | n | n | n | n | n | n | n
Cc1ccc(Nc2nc(=O)c3cccnc3s2)c(Br)c1 | x | x | x | 29 | x | x | n | 0.038 | u | 0.02 | 0.038 | 0.021
Cc1c(N2C(=O)/C(=C\c3ccccc3O)SC2=S)c(=O)n(-c2ccccc2)n1C | x | x | x | 51.9 | x | x | 0.027 | 0.0625 | 0.0679 | 0.0678 | 0.0626 | 0.0636
O=C(CCSc1nnc(-c2ccco2)o1)Nc1ccc(F)cc1 | n | n | n | n | n | n | x | x | x | x | x | x
Cc1cc2cc(CNC(=O)c3ccc(C)c([N+](=O)[O-])c3)ccc2[nH]1 | n | n | n | -4.2 | n | n | n | n | n | n | u | n
C/C(CC(=O)NCCN1CCOCC1)=N\NC(=O)c1ccncc1 | x | x | x | n | x | x | x | x | x | x | x | x
Cc1c(Cl)cccc1NC(=O)CNCc1ccccc1F | n | n | n | n | n | n | x | x | x | x | x | x
CS(=O)(=O)N(CC(=O)Nc1cccc([N+](=O)[O-])c1)c1cccc(F)c1 | n | n | n | n | n | n | x | x | x | x | x | x
COCCNC(=O)C12CC3CC(CC(Cl)(C3)C1)C2 | x | x | x | n | x | x | x | x | x | x | x | x
Cc1cccnc1Nc1nc(-c2ccc(O)cc2)cs1 | n | 99 | n | x | n | n | n | n | n | n | n | u
O=C(c1ccccc1SCc1ccc(F)cc1)N1CCOCC1 | n | n | n | -3.46 | n | n | n | u | 0.0238 | n | 0.014 | n
Cc1ccc(COc2ccsc2C(=O)NN)cc1 | n | n | n | n | n | n | x | x | x | x | x | x
Cc1ccc(-n2[nH]c(C)c(C=Nc3ccc(C)cn3)c2=O)cc1 | x | n | n | 9.4 | n | n | n | 0.0198 | n | 0.0224 | u | 0.0135
NC(=O)N1CC(O)CC1C(=O)Nc1ccc(Cl)c(Cl)c1 (stereo not given) | n | n | x | n | n | x | n | n | n | n | n | n
COC(=O)C1(NC(=O)NC2CCCCC2)CCCCC1 | x | x | x | n | x | x | x | x | x | x | x | x
COc1ccc(/C=N/NC(=O)CSc2ccccc2)cc1OC | n | n | n | n | n | n | x | x | x | x | x | x
Cc1nn(-c2nc3ccccc3[nH]2)c(N)c1-c1ccccc1 | n | 91 | n | 2.6 | 72 | n | n | 0.012 | n | 0.011 | u | 0.014
Cc1ccc(CN2CCN(/N=C/c3cc([N+](=O)[O-])ccc3Cl)CC2)cc1 | x | n | n | n | n | n | x | x | x | x | x | x
